Experimental data: paper PMC4800303 (British Journal of Cancer, 2016)
In brackets after ≈: the same amount, converted by molar mass.

Tests used:
[1] = system: phospho-(ser780)-Rb (pRb); format: in vivo, mice; conditions: Mus musculus, COLO 205, read-out: IC50,Abemaciclib
Outline: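 Semimechanistic PK/PD model with four sequential transit compartments (early G1, late G1, S, G2/M). pRb, TopoIIα and pHH3 represent late G1, S and G2/M phase density. Model refitted to colo-205 xenograft biomarker data, including Total Rb after single or daily oral 50 mg kg⁻¹ abemaciclib. Population approach for longitudinal data. IC50 is an estimated model parameter.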

[2] = Pharmacokinetics in xenograft tumour-bearing mice; format: in vivo; conditions: vemurafenib and abemaciclib coadministered; data not shown
Total Rb = test: Abemaciclib-mediated inhibition of Total Rb in xenograft tumours; format: in vivo, mice; conditions: 50 mg kg^−1 every day
Outline: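 Colo-205 xenograft mice given abemaciclib 50 mg kg⁻¹ orally once daily for 56 days; tumour collected at 28 and 56 days, n=5 per time point. Tumour lysates assayed for Total Rb alongside pRb, TopoIIα and pHH3. Data were added to a refit of the cell-cycle PK/PD model.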

[3] = system: BRAF-mutated (V600E/K) metastatic melanoma; conditions: pivotal phase III registration trial; ref Chapman et al., 2011; cited from earlier work
pRb = test: Biomarker model: effect of vemurafenib on pRb in A375 xenograft tumours; format: in vivo, mice; conditions: Mus musculus, A-375, read-out: Inhibition of pRb
Outline: (§1)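 A375 xenograft mice given single oral vemurafenib: 15 mg kg⁻¹ with blood and tumour at 1, 2, 6, 12, 24, 48 h; 7.5, 30 or 60 mg kg⁻¹ with sampling at 4, 8, 24 h; n=5 per time point. Tumour biomarkers expressed as percentage of vehicle control. Plasma PK fitted by one-compartment model with saturable absorption; indirect response model links concentration to pMEK, driving pERK; values from model fitting/simulation.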

[4] = system: phospho-(ser217/221)-mitogen-activated protein kinase kinase (pMEK); format: in vivo, mice; conditions: after a 15 mg kg^−1 dose of vemurafenib
Outline: as §1

[5] = system: phospho-(thr202/tyr204)-ERK (pERK); test: Biomarker model: effect of vemurafenib on pERK in A375 xenograft tumours; format: in vivo, mice
Outline: as §1

A375 xenograft tumours = test: Tumour growth inhibition and tumour model in A375 xenograft tumours; format: in vivo, mice; conditions: continuous vemurafenib treatment; estimated
Outline: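 A375 xenograft mice received vemurafenib 15 mg kg⁻¹ twice daily for 48 days to allow resistance. They then received abemaciclib 90 mg kg⁻¹ daily or continued vemurafenib for 28 days (n=8 per group), with vehicle controls (n=8). Tumour size was measured every 3–4 days for ∼13 weeks. Time to resistance was estimated by the tumour growth model with a modulator compartment.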

Cyclin D1 = test: Biomarker model: effect of vemurafenib on Cyclin D1 in A375 xenograft tumours; format: in vivo, mice
Outline: as §1

[6] = after a 15 mg kg^−1 dose of vemurafenib
[7] = continuous vemurafenib, at time to resistance (∼30 days), model

Row | IC50 [1] [ng/mL] | SMILES | Pharmacokinetics after coadministration [2] | Inhibition of Total Rb (Total Rb) [%] | Progression-free survival (PFS) [3] [months] | inhibition at 15 mg/kg (pRb) [%] | Time of maximum inhibition of pMEK [4] [h] | Time of maximum inhibition of pERK [5, 6] [h] | Elevation of pERK over baseline at resistance [5, 7] | Time to resistance (A375 xenograft tumours) [days] | inhibition at 15 mg/kg (Cyclin D1; Mus musculus, A-375, read-out: Inhibition of Cyclin D1) [%] | Time of maximum inhibition of Cyclin D1 (Cyclin D1; [6]) [h] | Elevation of Cyclin D1 over baseline at resistance (Cyclin D1; [7])
1 | 4.99 (≈ 9.85 nM) | CCN1CCN(Cc2ccc(Nc3ncc(F)c(-c4cc(F)c5nc(C)n(C(C)C)c5c4)n3)nc2)CC1 [abemaciclib] | neither vemurafenib nor abemaciclib exhibited altered pharmacokinetics after coadministration | ~40 |  |  |  |  |  |  |  |  | 
2 |  | CN(C)/N=N/c1[nH]cnc1C(N)=O [dacarbazine] |  |  | 1.6 |  |  |  |  |  |  |  | 
3 |  | CCCS(=O)(=O)Nc1ccc(F)c(C(=O)c2c[nH]c3ncc(-c4ccc(Cl)cc4)cc23)c1F [vemurafenib] | neither vemurafenib nor abemaciclib exhibited altered pharmacokinetics after coadministration |  | 5.3 | 50 | 2 | 2 | nearly twofold | ~30 | 33 | 10 | nearly twofold
